Source: ChEMBL document CHEMBL3124781, “Heat shock protein 70 inhibitors. 1. 2,5'-thiodipyrimidine and 5-(phenylthio)pyrimidine acrylamides as irreversible binders to an allosteric site on heat shock protein 70” (J Med Chem, 2014)
Calls of active or inactive are those of the source. The rule behind the calls is not given here.

How the values were obtained:
MOLM-13 = assay: Induction of apoptosis in human MOLM13 assessed as caspase 3/7 activation using Z-DEVD-R110 as substrate pretreated for 16 hrs followed by substrate addition by fluorescence-based assay; format: functional, cell-based
How it was run: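 MOLM-13 cells (30000/well, RPMI) rested up to 24 h at 37 °C, 5% CO2. Treated 16 h with compound or DMSO, in triplicate. Then buffer added containing 10 mM HEPES pH 7.5, 2 mM EDTA, 0.1% CHAPS and 25 μM Z-DEVD-R110. Fluorescence read once stable; % increase in apoptotic cells calculated versus control.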

Kasumi 1 = assay: Growth inhibition of human Kasumi-1 cells expressing p-gp/MDR1 after 72 hrs by Alamar Blue assay; format: functional, cell-based; conditions: Kasumi 1, 72 h
How it was run: (§1)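 Cells plated 8000/well (SKBr3, adherent) or 20000/well (Kasumi-1, suspension) and left 24 h at 37 °C. Compound added in triplicate for 72 h. Alamar Blue (50 μM) added; fluorescence (ex 530/em 580 nm) read 6 h later.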

SK-BR-3 [1] = assay: Induction of apoptosis in human SKBR3 cells assessed as PARP cleavage by Western blotting analysis; format: functional, cell-based
How it was run: (§2)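 SKBr3 cells at 60–70% confluence treated with compound or DMSO for the indicated times. Lysed in 50 mM Tris pH 7.4, 150 mM NaCl, 1% NP-40. 10–50 μg protein (BCA) resolved by SDS–PAGE and immunoblotted for HER2, Raf-1, or the PARP p85 fragment, with β-actin as loading control.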

[2] = Inhibition of Hsp70 in human SKBR3 cells assessed as RAF1 protein degradation by Western blotting analysis; format: cell-based; conditions: SK-BR-3; how it was run: as §2
[3] = Inhibition of Hsp70 in human SKBR3 cells assessed as HER2 protein degradation by Western blotting analysis; format: cell-based; conditions: SK-BR-3; how it was run: as §2
[4] = target: Heat shock protein HSP 90-beta (Homo sapiens, UniProt P08238); assay: Displacement of GM-cy3B from Hsp90 in human SKBR3 cells after 24 hrs by fluorescence polarization assay; set-up: species or system SK-BR-3
Heat shock protein HSP 90-beta, sequence (P08238 whole entry): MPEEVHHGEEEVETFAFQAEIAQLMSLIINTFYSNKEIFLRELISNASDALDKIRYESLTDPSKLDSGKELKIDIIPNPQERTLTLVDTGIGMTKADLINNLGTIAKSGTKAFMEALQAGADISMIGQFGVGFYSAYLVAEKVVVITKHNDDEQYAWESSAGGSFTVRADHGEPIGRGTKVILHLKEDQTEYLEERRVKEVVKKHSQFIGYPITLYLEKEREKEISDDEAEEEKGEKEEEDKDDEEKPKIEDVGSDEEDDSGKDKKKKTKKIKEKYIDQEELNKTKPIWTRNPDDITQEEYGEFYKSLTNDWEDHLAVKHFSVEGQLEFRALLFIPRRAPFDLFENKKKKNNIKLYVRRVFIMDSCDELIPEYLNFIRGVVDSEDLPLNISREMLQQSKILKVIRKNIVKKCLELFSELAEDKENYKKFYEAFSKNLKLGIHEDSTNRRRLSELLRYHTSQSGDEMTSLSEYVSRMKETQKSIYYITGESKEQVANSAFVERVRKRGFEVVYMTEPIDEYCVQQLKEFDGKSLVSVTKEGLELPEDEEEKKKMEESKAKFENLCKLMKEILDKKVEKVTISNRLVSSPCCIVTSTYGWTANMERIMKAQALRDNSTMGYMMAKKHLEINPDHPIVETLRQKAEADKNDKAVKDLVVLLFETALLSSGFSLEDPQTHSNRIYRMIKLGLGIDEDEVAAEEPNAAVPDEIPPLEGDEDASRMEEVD
How it was run: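 Final 6 nM GM-cy3B with 3 μg SKBr3 lysate protein; compound in triplicate; geldanamycin as positive control. Shaken 24 h at 4 °C, mP read. Concentration displacing 50% of bound tracer obtained by curve fitting.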

[5] = Growth inhibition of human SKBR3 cells after 72 hrs by Alamar Blue assay; format: functional, cell-based; conditions: SK-BR-3, 72 h; how it was run: as §1
[6] = Inhibition of His-tagged Escherichia coli DNAK assessed as inhibition of DNAJ complex formation
SK-BR-3 [7] = assay: (§3) Inhibition of Hsp70 in human SKBR3 cells assessed as inhibition of HOP complex formation after 24 hrs by Western blotting analysis; format: cell-based
How it was run: (§4)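 SKBr3 cells treated 24 h at the indicated concentrations, then lysed (20 mM Tris pH 7.4, 25 mM NaCl, 0.1% NP-40, protease inhibitors). 500 μg protein immunoprecipitated overnight at 4 °C with anti-Hsp70 BB70 (normal IgG as negative control) and protein G beads. Beads washed five times; co-precipitated HOP detected by Western blot.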

[8] = as §3; format: cell-based; conditions: SK-BR-3, 24 h; how it was run: as §4
SK-BR-3 [9] = assay: Binding affinity to Hsp70 in human SKBR3 cells after 1 hr by […] in presence of N-(6-Amino-2-((4,6-dimethoxy-2-(4-methylpiperazin-1-yl)-pyrimidin-5-yl)thio)pyrimidin-4-yl)acrylamide; format: cell-based
How it was run: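 Cells pretreated 2 h with increasing concentrations of soluble competitor, then lysed (20 mM Tris pH 7.4, 25 mM NaCl, 0.1% NP-40). Extract (500 μg protein) incubated overnight with beads carrying biotinylated ligand (50 μM, loaded 1 h at 4 °C). Beads washed in high-salt buffer (1 M NaCl), run on SDS–PAGE, and silver stained.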

| Compound | IC50 (MOLM-13) | IC50 (Kasumi 1) | IC50 (SK-BR-3 [1]) | IC50 [2] | IC50 [3] | IC50 [4] | IC50 [5] | IC50 [6] | inhibition (SK-BR-3 [7]) | IC50 [8] | Activity (SK-BR-3 [9]) |
| --- | --- | --- | --- | --- | --- | --- | --- | --- | --- | --- | --- |
| C=CC(=O)Nc1cc(N)nc(Sc2c(OCC)nc(N3CCOCC3)nc2OCC)n1 | 10.5 µM | 2.2 µM |  |  |  |  |  |  |  |  |  |
| C/C=C/C(=O)Nc1ccnc(Sc2c(C)nc(N3CCN(C)CC3)nc2C)n1 | 32 µM | 20 µM |  |  |  |  |  |  |  |  |  |
| C=C(C)C(=O)Nc1cccc(Sc2c(OC)nc(N3CCN(C)CC3)nc2OC)c1 | 60 µM |  |  |  |  |  |  |  |  |  |  |
| C=CC(=O)Nc1ccnc(Sc2c(OC)nc(N3CCN(C)CC3)nc2OC)n1 | 4 µM | 1.25 µM | 7.5 µM | 5 µM | 7.5 µM | > 500 µM | 1.2 µM |  |  |  |  |
| C=CC(=O)Nc1cccc(Sc2c(OC)nc(N3CCOCC3)nc2OC)c1 | 27.5 µM | 46.5 µM | 10 µM | 20 µM | 15 µM | > 500 µM | 16.5 µM |  |  |  |  |
| C=CC(=O)Nc1ccnc(Sc2c(OC)nc(N3CCOCC3)nc2OC)n1 | 7.2 µM | 2 µM |  |  |  |  |  |  |  |  |  |
| C=CC(=O)Nc1ccnc(Sc2c(OC)nc(N3CCCC3)nc2OC)n1 | > 100 µM | 46.1 µM | 25 µM | 17 µM | 20 µM | > 500 µM | 5 µM |  |  |  |  |
| C=CC(=O)Nc1cc(N)nc(Sc2c(OCC)nc(N3CCCCC3)nc2OCC)n1 | 4 µM | 4.5 µM | 10 µM | 3.1 µM | 2 µM | > 500 µM | 7 µM |  |  |  |  |
| O=c1c(O)c(-c2cc(O)c(O)c(O)c2)oc2cc(O)cc(O)c12 [MYRICETIN] |  |  | > 100 µM | > 100 µM | > 100 µM |  |  | 14.5 µM |  |  |  |
| C=CC(=O)Nc1cc(N)nc(Sc2c(OC)nc(N3CCCCC3)nc2OC)n1 | 16.2 µM | 17.1 µM | 5 µM | 7.5 µM | 2.5 µM | > 250 µM | 9 µM |  |  |  |  |
| C=CC(=O)Nc1cccc(Sc2c(OC)nc(N3CCN(C)CC3)nc2OC)c1 |  | 7.8 µM |  |  |  |  |  |  |  |  |  |
| C=CC(=O)Nc1ccnc(Sc2c(C)nc(N3CCN(C)CC3)nc2C)n1 | 6 µM |  | 5 µM | 5 µM | 4 µM | > 500 µM | 1.8 µM |  |  |  |  |
| C=CC(=O)Nc1ccnc(Sc2c(OC)nc(OC)nc2OC)n1 | 7.5 µM |  |  |  |  |  |  |  |  |  |  |
| C=CC(=O)Nc1cc(N)nc(Sc2c(OC)nc(N3CCOCC3)nc2OC)n1 | 12.1 µM |  |  |  |  |  |  |  |  |  |  |
| C=CC(=O)Nc1cc(N)nc(Sc2c(OC)nc(N3CCN(C)CC3)nc2OCCOCCOCCOCCO)n1 | 100 µM | 76.5 µM | 100 µM | 60 µM | 75 µM | > 500 µM | 50 µM |  |  |  |  |
| C=CC(=O)Nc1cc(N)nc(Sc2c(OCC)nc(N3CCN(C)CC3)nc2OCC)n1 | 4 µM | 0.89 µM | 1.5 µM | 2.5 µM | 1 µM | > 500 µM | 1.1 µM |  | Dose-dependent effect | 1.73 µM |  |
| C=CC(=O)Nc1cc(N)nc(Sc2c(OC)nc(N3CCN(CCOCCOCCOCCOC(=O)CCCC[C@@H]4SC[C@@H]5NC(=O)N[C@@H]54)CC3)nc2OC)n1 |  |  |  |  |  |  |  |  |  |  | Active |
| C=CC(=O)Nc1ccnc(Sc2c(OC)nc(N3CCCCC3)nc2OC)n1 | 12.4 µM | 3.15 µM |  |  |  |  |  |  |  |  |  |
| C=CC(=O)Nc1ccnc(Sc2c(C)nc(N3CCOCC3)nc2C)n1 | 15.4 µM | 14.4 µM |  |  |  |  |  |  |  |  |  |
| C=CC(=O)Nc1cc(N)nc(Sc2c(OC)nc(N)nc2OC)n1 | 4.5 µM | 3.9 µM | 7.5 µM | 3.5 µM | 5 µM | > 500 µM | 3.2 µM |  |  |  |  |
| C=C(C)C(=O)Nc1ccnc(Sc2c(C)nc(N3CCN(C)CC3)nc2C)n1 | 45 µM | 35 µM | 40 µM | 50 µM | 30 µM | > 500 µM | 16.7 µM |  |  |  |  |
| C=CC(=O)Nc1cc(N)nc(Sc2c(OC)nc(N3CCN(CCOCCOCCOCCO)CC3)nc2OC)n1 | 14.3 µM | 3.8 µM | 10 µM |  | 2.5 µM | > 500 µM | 7.5 µM |  |  |  |  |
| C=CC(=O)Nc1ccnc(Sc2c(OC)nc(N3CC[N+](C)([O-])CC3)nc2OC)n1 | > 100 µM | > 100 µM |  |  |  |  |  |  |  |  |  |
| C#CCCCn1c(Cc2cc(OC)c(OC)c(OC)c2Cl)nc2c(N)nc(F)nc21 |  |  |  | 2.5 µM | 2 µM |  | 2.9 µM |  |  |  |  |
| C=CC(=O)Nc1cc(N)nc(Sc2c(OC)nc(N3CCN(C)CC3)nc2OC)n1 | 1.2 µM | 0.9 µM | 2 µM | 1.7 µM | 0.7 µM | > 500 µM | 0.8 µM |  |  |  |  |
